The values below come from ChEMBL document CHEMBL1817572, “New, potent, selective, and short-acting peptidic V1a receptor agonists” (J Med Chem, 2011).

For assay [1], the target named is T1, Vasopressin V1b receptor (Homo sapiens, UniProt P47901).
T1 sequence (P47901 whole entry): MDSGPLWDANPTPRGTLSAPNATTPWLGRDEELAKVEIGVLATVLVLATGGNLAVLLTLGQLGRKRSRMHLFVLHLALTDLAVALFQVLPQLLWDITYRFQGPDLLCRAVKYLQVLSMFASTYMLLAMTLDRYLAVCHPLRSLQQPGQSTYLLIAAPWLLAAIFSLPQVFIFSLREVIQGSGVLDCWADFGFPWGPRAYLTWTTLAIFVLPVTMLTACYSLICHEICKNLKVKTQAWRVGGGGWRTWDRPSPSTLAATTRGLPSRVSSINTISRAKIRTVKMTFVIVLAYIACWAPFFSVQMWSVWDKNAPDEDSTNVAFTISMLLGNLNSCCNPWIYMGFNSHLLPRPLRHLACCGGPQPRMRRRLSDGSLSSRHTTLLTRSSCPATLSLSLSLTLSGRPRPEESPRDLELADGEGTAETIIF
As to the kind of experiment: Agonist activity at recombinant human vasopressin V1b receptor expressed in Flp-In-293 cells by luciferase reporter gene assay. The assay is classed as functional, cell-based. Particulars: read-out: EC50. The procedure, abridged: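 Reporter gene assays in HEK293 cells transiently cotransfected with V1a (human or rat) or human V2 receptor vector plus NFAT-luciferase (V1a) or CRE-luciferase (V2) reporter; V1b in Flp-In-293 stably expressing receptor, OT in CHO-K1 stably expressing receptor, both transiently transfected with NFAT-luciferase. Two days post-transfection, peptides added for 5 h at 37 °C, lysis with luciferin, luminescence read.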

Assay [2] concerns the target Vasopressin V1a/V2 (Homo sapiens) (UniProt P30518+P37288). Nature of the assay: Selectivity ratio of EC50 for human vasopressin V2 receptor to EC50 for human vasopressin V1a receptor.
The species named for assay [3] is Homo sapiens. Nature of the assay: Selectivity ratio of EC50 for human oxytocin receptor to EC50 for human vasopressin V1a receptor.
In assay [4] the target is Vasopressin V1a receptor (Homo sapiens, UniProt P37288). Nature of the assay: Agonist activity at recombinant human vasopressin V1a receptor expressed in HEK293 cells by luciferase reporter gene assay. Particulars: read-out: EC50. It is filed as functional, cell-based.
Chain of Vasopressin V1a receptor (P37288 whole entry): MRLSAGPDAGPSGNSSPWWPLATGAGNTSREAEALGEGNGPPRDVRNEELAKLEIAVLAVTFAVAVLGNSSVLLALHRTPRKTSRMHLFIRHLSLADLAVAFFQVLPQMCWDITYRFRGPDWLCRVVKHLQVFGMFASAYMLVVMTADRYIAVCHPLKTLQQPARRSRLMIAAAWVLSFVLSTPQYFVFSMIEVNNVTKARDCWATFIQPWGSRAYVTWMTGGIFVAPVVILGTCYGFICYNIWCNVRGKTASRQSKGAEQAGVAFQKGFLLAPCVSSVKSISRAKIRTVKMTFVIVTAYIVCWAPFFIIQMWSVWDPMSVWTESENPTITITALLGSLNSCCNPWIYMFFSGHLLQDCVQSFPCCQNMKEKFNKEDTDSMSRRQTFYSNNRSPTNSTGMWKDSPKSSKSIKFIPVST
The target in assay [5] is T2, Oxytocin receptor (Homo sapiens, UniProt P30559).
T2 sequence (P30559 whole entry): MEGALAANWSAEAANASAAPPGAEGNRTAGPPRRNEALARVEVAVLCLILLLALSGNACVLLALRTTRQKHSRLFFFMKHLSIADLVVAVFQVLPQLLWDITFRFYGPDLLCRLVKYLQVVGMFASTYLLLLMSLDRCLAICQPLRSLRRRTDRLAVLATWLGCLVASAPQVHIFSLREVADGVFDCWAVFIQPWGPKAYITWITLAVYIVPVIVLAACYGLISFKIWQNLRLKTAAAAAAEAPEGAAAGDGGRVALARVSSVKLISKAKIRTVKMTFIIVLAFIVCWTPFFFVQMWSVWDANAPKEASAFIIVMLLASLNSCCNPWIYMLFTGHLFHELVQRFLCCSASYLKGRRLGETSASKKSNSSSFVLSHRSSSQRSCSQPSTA
As to the kind of experiment: Agonist activity at human OT receptor expressed in CHO-K1 cells by luciferase reporter gene assay. It is filed as functional, cell-based. Particulars: for pEC50: read-out: EC50; for EC50: read-out: pEC50 (converted).

Assay [6] deals with Vasopressin V2 receptor (Homo sapiens, UniProt P30518). As to the kind of experiment: Agonist activity at recombinant human vasopressin V2 receptor expressed in HEK293 cells by luciferase reporter gene assay. Particulars: for pEC50: read-out: EC50; for EC50: read-out: pEC50 (converted). The assay is classed as functional, cell-based.
Chain of Vasopressin V2 receptor (P30518 whole entry): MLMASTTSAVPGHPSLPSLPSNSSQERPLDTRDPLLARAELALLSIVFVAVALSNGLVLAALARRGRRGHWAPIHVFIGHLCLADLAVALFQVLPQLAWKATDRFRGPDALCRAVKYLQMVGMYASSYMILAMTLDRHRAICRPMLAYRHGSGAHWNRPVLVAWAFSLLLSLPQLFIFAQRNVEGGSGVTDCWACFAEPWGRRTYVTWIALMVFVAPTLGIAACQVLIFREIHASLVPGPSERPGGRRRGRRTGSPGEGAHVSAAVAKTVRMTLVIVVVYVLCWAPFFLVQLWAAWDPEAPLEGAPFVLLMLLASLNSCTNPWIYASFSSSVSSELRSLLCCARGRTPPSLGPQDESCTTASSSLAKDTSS
The species entered for assay [7] is Homo sapiens. Nature of the assay: Selectivity ratio of EC50 for human vasopressin V1b receptor to EC50 for human vasopressin V1a receptor.

pEC50: −log10 of the molar value. Bridge positions count the residues as written; N and C are the ends. Square brackets hold non-standard residues; d marks the D form. Peptide text beside a SMILES is read from it. * marks the point of attachment. Ala(2-furyl) = N[C@@H](Cc1ccco1)C(=O)O; Orn(iPr) = CC(C)NCCC[C@H](N)C(=O)O; Dab(iPr) = CC(C)NCC[C@H](N)C(=O)O; 2Thi = N[C@@H](Cc1cccs1)C(=O)O; 3Thi = N[C@@H](Cc1ccsc1)C(=O)O; Aad = N[C@@H](CCCC(=O)O)C(=O)O; Orn = NCCC[C@H](N)C(=O)O; Dab = NCC[C@H](N)C(=O)O; X2 = CC(O)CN*; X3 = OCCOCCN*; NHOH = ON*

Chain of Vasopressin V1a/V2 (Homo sapiens) (P30518 whole entry, looked up): as the sequence (P30518 whole entry) above
Chain of Vasopressin V1a/V2 (Homo sapiens) (P37288 whole entry, looked up): as the sequence (P37288 whole entry) above

`CC[C@H](C)[C@@H]1NC(=O)[C@H](Cc2ccco2)NC(=O)[C@@H](N)CSSC[C@@H](C(=O)N2CCC[C@H]2C(=O)N[C@@H](CCCN)C(=O)NCC(N)=O)NC(=O)[C@H](CC(N)=O)NC(=O)[C@H](CC(N)=O)NC1=O` (H-C[Ala(2-furyl)]INNCP[Orn]G-NH2; disulfide 1-6): the pEC50 in assay [1] was 6.28; in assay [4], 8.00; in assay [5] (cho-k1), less than 5.00; in assay [6] (hek293) it was less than 5.00. For the same molecule, the Ratio EC50 was more than 1000 in assay [2], more than 1000 in assay [3] and 53 in assay [7]. Further, the EC50 in assay [5] and in assay [6] was more than 10000 nM in each case.

In the case of `CC[C@H](C)[C@@H]1NC(=O)[C@H](Cc2cccs2)NC(=O)[C@@H](N)CSSC[C@@H](C(=O)N2CCC[C@H]2C(=O)N[C@@H](CCCN)C(=O)NCC(N)=O)NC(=O)[C@H](CC(N)=O)NC(=O)[C@H](CC(N)=O)NC1=O` (H-C[2Thi]INNCP[Orn]G-NH2; disulfide 1-6), the pEC50 is 6.66 in assay [1], 7.82 in assay [4], less than 5.00 in assay [5] (cho-k1) and less than 5.00 in assay [6] (hek293). Besides, the Ratio EC50 is more than 660 in assay [2], more than 660 in assay [3] and 14 in assay [7]. For the same molecule, the EC50 in assay [5] and in assay [6] was more than 10000 nM each time.

Turning to `CC[C@H](C)[C@@H]1NC(=O)[C@H](Cc2ccsc2)NC(=O)[C@@H](N)CSSC[C@@H](C(=O)N2CCC[C@H]2C(=O)N[C@@H](CCN)C(=O)NCC(N)=O)NC(=O)[C@H](CC(N)=O)NC(=O)[C@H](CC(N)=O)NC1=O` (H-C[3Thi]INNCP[Dab]G-NH2; disulfide 1-6), the pEC50 in assay [1] was 6.42; in assay [4], 8.13; in assay [5] (cho-k1) it was less than 5.00; in assay [6] (hek293) it was less than 5.00. The Ratio EC50 is more than 1300 in assay [2], more than 1300 in assay [3] and 51 in assay [7]. Moreover, the EC50 in assay [5] and in assay [6] was more than 10000 nM each time.

In the case of `CC[C@H](C)[C@@H]1NC(=O)[C@H](Cc2ccccc2)NC(=O)[C@@H](N)CSSC[C@@H](C(=O)N2CCC[C@H]2C(=O)N[C@@H](CCNC(C)C)C(=O)NCC(N)=O)NC(=O)[C@H](CC(N)=O)NC(=O)[C@H](CCCC(N)=O)NC1=O` (H-CFI[Aad](NH2)NCP[Dab(iPr)]G-NH2; disulfide 1-6), the negative-log EC50 (pEC50) in assay [1] was 6.02; in assay [4] it was 7.74; in assay [5] (cho-k1), less than 5.00; in assay [6], 5.96. For the same molecule, the Ratio EC50 was 61 in assay [2], more than 550 in assay [3] and 53 in assay [7]. Besides, the EC50 in assay [5] is more than 10000 nM.

As to `CC[C@H](C)[C@@H]1NC(=O)[C@H](Cc2ccccc2)NC(=O)[C@@H](N)CSSC[C@@H](C(=O)N2CCC[C@H]2C(=O)N[C@@H](CCCN)C(=O)NCC(N)=O)NC(=O)[C@H](CC(N)=O)NC(=O)[C@H](CCC(=O)NO)NC1=O` (H-CFIE(NHOH)NCP[Orn]G-NH2; disulfide 1-6), the pEC50 in assay [1] is 7.15; in assay [4] it was 7.92; in assay [5] (cho-k1) it was less than 5.00; in assay [6] it was 6.77. In addition, the Ratio EC50 in assay [2] is 14; in assay [3], more than 830; in assay [7] it was 5.8. Further, the EC50 in assay [5] was more than 10000 nM.

For the molecule `CC[C@H](C)[C@@H]1NC(=O)[C@H](Cc2ccccc2)NC(=O)[C@@H](N)CSSC[C@@H](C(=O)N2CCC[C@H]2C(=O)N[C@@H](CCCN)C(=O)NCC(N)=O)NC(=O)[C@H](CC(N)=O)NC(=O)[C@H](CC(=O)NO)NC1=O` (H-CFID(NHOH)NCP[Orn]G-NH2; disulfide 1-6), the negative logarithm of the EC50 (pEC50) is 7.25 in assay [1], 8.39 in assay [4], less than 5.00 in assay [5] (cho-k1) and 5.59 in assay [6]. Also, the Ratio EC50 is 630 in assay [2], more than 2400 in assay [3] and 13 in assay [7]. Besides, the EC50 in assay [5] is more than 10000 nM.

In the case of `CC[C@H](C)[C@@H]1NC(=O)[C@H](Cc2ccccc2)NC(=O)[C@@H](N)CSSC[C@@H](C(=O)N2CCC[C@H]2C(=O)N[C@@H](CCCN)C(=O)NCC(N)=O)NC(=O)[C@H](CC(N)=O)NC(=O)[C@H](CC(=O)NCCOCCO)NC1=O` (H-CFID(X3)NCP[Orn]G-NH2; disulfide 1-6), the pEC50 in assay [1] was 7.39; in assay [4], 8.32; in assay [5] (cho-k1) it was less than 5.00; in assay [6] (hek293), less than 5.00. Besides, the Ratio EC50 in assay [2] is more than 2000; in assay [3], more than 2000; in assay [7], 8.5. For the same molecule, the EC50 in assay [5] and in assay [6] was more than 10000 nM in each case.

Consider `CCNC(=O)C[C@@H]1NC(=O)[C@H]([C@@H](C)CC)NC(=O)[C@H](Cc2ccccc2)NC(=O)[C@@H](N)CSSC[C@@H](C(=O)N2CCC[C@H]2C(=O)N[C@@H](CCCN)C(=O)NCC(N)=O)NC(=O)[C@H](CC(N)=O)NC1=O` (H-CFID(NHEt)NCP[Orn]G-NH2; disulfide 1-6), for which the pEC50 in assay [1] was 7.52; in assay [4], 8.24; in assay [5] (cho-k1), less than 5.00; in assay [6] (hek293), less than 5.00. The values for the Ratio EC50 in assay [2], in assay [3] and in assay [7] were more than 1700, more than 1700 and 5.2, respectively. Besides, the EC50 in assay [5] and in assay [6] was more than 10000 nM each time.

As to `CC[C@H](C)[C@@H]1NC(=O)[C@H](Cc2ccccc2)NC(=O)[C@@H](N)CSSC[C@@H](C(=O)N2CCC[C@H]2C(=O)N[C@@H](CCCN)C(=O)NCC(N)=O)NC(=O)[C@H](CC(N)=O)NC(=O)[C@H](CC(=O)NCC(C)O)NC1=O` (stereo partly specified) (H-CFID(X2)NCP[Orn]G-NH2; disulfide 1-6), the pEC50 is 7.55 in assay [1], 8.28 in assay [4], less than 5.00 in assay [5] (cho-k1) and less than 5.00 in assay [6] (hek293). The Ratio EC50 in assay [2] is more than 1900; in assay [3] it was more than 1900; in assay [7], 5.3. Moreover, the EC50 in assay [5] and in assay [6] was more than 10000 nM in each case.

Take `CC[C@H](C)[C@@H]1NC(=O)[C@H](Cc2ccco2)NC(=O)[C@@H](N)CSSC[C@@H](C(=O)N2CCC[C@H]2C(=O)N[C@@H](CCN)C(=O)NCC(N)=O)NC(=O)[C@H](CC(N)=O)NC(=O)[C@H](CCC(N)=O)NC1=O` (H-C[Ala(2-furyl)]IQNCP[Dab]G-NH2; disulfide 1-6): the pEC50 in assay [1] is 6.68; in assay [4], 8.66; in assay [5] it was 6.98; in assay [6], 6.48. The Ratio EC50 in assay [2] turned out to be 150; in assay [3] it was 47; in assay [7], 95.

In the case of `CC[C@H](C)[C@@H]1NC(=O)[C@H](Cc2ccco2)NC(=O)[C@@H](N)CSSC[C@@H](C(=O)N2CCC[C@H]2C(=O)N[C@@H](CCCNC(C)C)C(=O)NCC(N)=O)NC(=O)[C@H](CC(N)=O)NC(=O)[C@H](CC(N)=O)NC1=O` (H-C[Ala(2-furyl)]INNCP[Orn(iPr)]G-NH2; disulfide 1-6), the pEC50 in assay [1] was 5.74; in assay [4] it was 7.82; in assay [5], 6.01; in assay [6] (hek293), less than 5.00. The values for the Ratio EC50 in assay [2], in assay [3] and in assay [7] were more than 660, 64 and 120, respectively. The EC50 in assay [6] is more than 10000 nM.

For `CC[C@H](C)[C@@H]1NC(=O)[C@H](Cc2ccccc2)NC(=O)[C@@H](N)CSSC[C@@H](C(=O)N2CCC[C@H]2C(=O)N[C@@H](CCCN)C(=O)NCC(N)=O)NC(=O)[C@H](CC(N)=O)NC(=O)[C@H](CCC(=O)NC)NC1=O` (H-CFIE(NHMe)NCP[Orn]G-NH2; disulfide 1-6), the pEC50 in assay [1] is 7.23; in assay [4], 8.22; in assay [5], less than 5.00; in assay [6], 6.68. Further, the Ratio EC50 is 35 in assay [2], more than 1600 in assay [3] and 9.8 in assay [7]. In assay [5], the EC50 is 174 nM.
